Calls of active or inactive are those of the source. The calls are words filed in the database; no cut-off is given here. Where a SMILES comes first, the peptide text is derived from it. Bridges are numbered along the chain shown (N, C = ends). [ ]: non-standard residue; d: D form. The star is where a group is joined. NMeY = CN[C@@H](Cc1ccc(O)cc1)C(=O)O; Propionyl = CCC(=O)* Where only a bound is given, the exact number is not on record here.

In assay [1] the test system is Escherichia coli. Put plainly: Antimicrobial activity against Escherichia coli HO141 up to 30 uM after 24 hrs by broth microdilution assay. The class given is functional. (Dilution methods test growth across graded concentrations, often in twofold steps.)
Assay [2] deals with Pyricularia oryzae. Put plainly: Antimicrobial activity against Pyricularia oryzae kita-1 up to 30 uM after 48 hrs by broth microdilution assay. The class given is functional.
For assay [3], the system named is Plasmodium falciparum. Put plainly: Antimalarial activity against chloroquine-sensitive Plasmodium falciparum 3D7. The class given is functional. The method, boiled down: (§1)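 P. falciparum strains maintained at 37 °C under 5.0% CO2 in human erythrocytes (3% hematocrit), RPMI1640 with 10% human plasma; assay run per an earlier published method; IC50 in μM.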
The test system of assay [4] is NRK. Put plainly: Cytotoxicity against rat NRK cells infected with temperature-sensitive mutant of Rous sarcoma virus after 48 hrs by WST-8 assay. The class given is cell-based. The method, boiled down: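 Rat kidney cells infected with ts25 (T-class Rous sarcoma virus Prague mutant) grown at permissive 32 °C in MEM + 10% calf serum; […] cells/well seeded, compounds applied 48 h; WST-8 (1/10 volume) added for 1 h, growth read as absorbance at 450 nm.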
For orientation: Formazan colour is commonly taken as a measure of viable cells.

In assay [5] the test system is Plasmodium falciparum. Put plainly: Antimalarial activity against chloroquine-resistant Plasmodium falciparum K1. The class given is functional. The method, boiled down: as §1
Assay [6] has as its system Aspergillus fumigatus. Put plainly: Antimicrobial activity against Aspergillus fumigatus Af293 up to 30 uM after 48 hrs by broth microdilution assay. The class given is functional.
For assay [7], the system named is Plasmodium falciparum. Put plainly: Antimalarial activity against chloroquine-resistant Plasmodium falciparum Dd2. The class given is functional. The method, boiled down: as §1
Assay [8] relates to Staphylococcus aureus. Put plainly: Antimicrobial activity against Staphylococcus aureus 209 up to 30 uM after 24 hrs by broth microdilution assay. The class given is functional.
The subject of assay [9] is HeLa. Put plainly: Cytotoxicity against human HeLa cells after 48 hrs by WST-8 assay. In kind it is cell-based.
The nature of assay [10]: Cytotoxicity against temperature-sensitive mouse FT210 cells after 48 hrs by WST-8 assay. The note with it: FT210, 48 h. In kind it is cell-based. In a few lines: (§2)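 Cells were seeded in 96-well plates and exposed to compounds for 48 h. HL-60 cells were grown at 37 °C in RPMI-1640 with 10% FBS. tsFT210 cells, a mouse FM3A cdc2 temperature-sensitive mutant, were grown at 32 °C in RPMI-1640 with 5% calf serum. WST-8 was added at 1/10 volume for 1 h, and growth was read as absorbance at 450 nm.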

Assay [11] deals with Candida albicans. Put plainly: Antimicrobial activity against Candida albicans JCM1542 up to 30 uM after 24 hrs by broth microdilution assay. In kind it is functional.
Assay [12] has as its system HL-60. Put plainly: Cytotoxicity against human HL60 cells after 48 hrs by WST-8 assay. The following applies: HL-60, 48 h. In kind it is cell-based. In a few lines:
as §2

By IC50 is commonly meant the point on the concentration scale where inhibition reaches its midpoint. `CC(=O)N[C@@H]1C(=O)N[C@@H](Cc2ccccc2)C(=O)N[C@H](CC(C)C)C(=O)N[C@@H](C(C)C)C(=O)N2CCC[C@H]2C(=O)N[C@@H](CC(C)C)C(=O)N(C)[C@@H](Cc2ccc(O)cc2)C(=O)N2CCC[C@H]2C(=O)O[C@@H]1C` (Ac-TF[dL]VPL[NMeY]P; ester 1-C): the result in assay [1], in assay [2], in assay [6], in assay [8] and in assay [11] was inactive. The IC50 was 1500 nM in assay [3]; greater than 30 µM in assay [4]; 830 nM in [5]; 1100 nM in assay [7]; greater than 30 µM in [9]; greater than 30 µM in assay [10]. In [12], this compound showed an IC50 greater than 30 µM.

On to `CCC(=O)N[C@@H]1C(=O)N[C@@H](Cc2ccccc2)C(=O)N[C@H](CC(C)C)C(=O)N[C@@H](C(C)C)C(=O)N2CCC[C@H]2C(=O)N[C@@H](CC(C)C)C(=O)N(C)[C@@H](Cc2ccc(O)cc2)C(=O)N2CCC[C@H]2C(=O)O[C@@H]1C` (Propionyl-TF[dL]VPL[NMeY]P; ester 1-C), for which the result in [1], in [2], in assay [6], in assay [8] and in assay [11] was inactive. Moreover, the IC50 in [3] is 1500 nM; in assay [4] it was greater than 30 µM; in assay [5], 1300 nM; in [7], 1600 nM; in [9], greater than 30 µM; in assay [10] it was greater than 30 µM. Besides, in assay [12], the IC50 is greater than 30 µM.

Source of the values: ChEMBL document CHEMBL4004799, “Octaminomycins A and B, Cyclic Octadepsipeptides Active against Plasmodium falciparum” (J Nat Prod, 2017).
